This note sets out measurements from ChEMBL document CHEMBL2390862, “Enmein-type diterpenoid analogs from natural kaurene-type oridonin: Synthesis and their antitumor biological evaluation” (Eur J Med Chem, 2013).

The structures appear in SMILES notation.

Type in all cases: functional, cell-based
The nature of assay [1]: Cytotoxicity against human CaEs17 cells after 72 hrs by MTT assay. To be noted: CaEs17, 72 h. Summed up: (§1)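 K562, CaEs-17, Bel-7402 and MGC-803 cells in log phase seeded at 5 × 10⁴ cells/mL, incubated with or without test compounds at 37 °C, 5% CO₂; after 72 h MTT (5 mg/mL stock) added for 4 h, formazan dissolved in DMSO, OD read at 490 nm. Negative reference 0.1% DMSO, Taxol positive control. IC50 as mean ± S.D. of three independent experiments.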
In general terms: Formazan colour is commonly taken as a measure of viable cells.

Assay [2] has as its system Bel-7402. The assay is described as follows: Cytotoxicity against human Bel7402 cells after 72 hrs by MTT assay. To be noted: Bel-7402, 72 h. The method in brief:
as §1

Assay [3] has as its system MGC-803. The assay is described as follows: Cytotoxicity against human MGC803 cells after 72 hrs by MTT assay. The conditions noted are these: MGC-803, 72 h. The method in brief: as §1
Assay [4] concerns K562. Description: Cytotoxicity against human K562 cells after 72 hrs by MTT assay. To be noted: K562, 72 h. The method in brief:
as §1

The term IC50 denotes the point on the concentration scale where inhibition reaches its midpoint. Higher therefore signals weaker potency in that assay. Consider `C=C1C(=O)[C@@]23C(=O)O[C@H]4CCC(C)(C)[C@H]5[C@H](O)OC[C@@]45[C@@H]2CC[C@@H]1[C@H]3OC(=O)c1ccccc1Cl`, for which the concentration for half-maximal inhibition (IC50) in assay [1] was 600 nM; in assay [2], 850 nM; in assay [3] it was 800 nM; in assay [4] it was 220 nM.
The matching figures for `C=C1C(=O)[C@@]23C(=O)O[C@H]4CCC(C)(C)[C@H]5[C@H](O)OC[C@@]45[C@@H]2CC[C@@H]1[C@H]3OC(=O)CC`: 1210 nM, 1530 nM, 1560 nM and 1020 nM.
Consider `CC(=O)O[C@H]1C(=O)[C@@]2(C)[C@H]([C@H](OC(=O)c3ccccc3)[C@]3(O)C[C@H](OC(=O)[C@H](O)[C@@H](NC(=O)c4ccccc4)c4ccccc4)C(C)=C1C3(C)C)[C@]1(OC(C)=O)CO[C@@H]1C[C@@H]2O` [PACLITAXEL], for which, in assay [1], the IC50 stood at 430 nM.
Regarding `C=C1C(=O)[C@@]23C(=O)O[C@H]4CCC(C)(C)[C@H]5[C@H](O)OC[C@@]45[C@@H]2CC[C@@H]1[C@H]3OC(=O)c1ccc(C)cc1`, the IC50 in assay [1] was determined as 450 nM; in assay [2] it was 1010 nM; in assay [3], 610 nM; in assay [4] it was 140 nM.
For `C=C1C(=O)[C@@]23C(=O)O[C@H]4CCC(C)(C)[C@H]5[C@H](O)OC[C@@]45[C@@H]2CC[C@@H]1[C@H]3OC(=O)c1ccccc1` the same measures were 540 nM, 1420 nM, 930 nM and 210 nM.
Consider `C=C1C(=O)[C@@]23C(=O)O[C@H]4CCC(C)(C)[C@H]5[C@H](O)OC[C@@]45[C@@H]2CC[C@@H]1[C@H]3OC(C)=O`, for which the IC50 in assay [1] turned out to be 1590 nM; in assay [2] it was 1970 nM; in assay [3] it was 1990 nM; in assay [4] it was 1110 nM.
`C=C1C(=O)[C@@]23C(=O)O[C@H]4CCC(C)(C)[C@H]5[C@H](O)OC[C@@]45[C@@H]2CC[C@@H]1[C@H]3O` yielded an IC50 in assay [3] of 14200 nM.
For `C=C1C(=O)[C@@]23C(=O)O[C@H]4CCC(C)(C)[C@H]5[C@H](O)OC[C@@]45[C@@H]2CC[C@@H]1[C@H]3OC(=O)c1ccc(C(F)(F)F)cc1`, the IC50 came to 760 nM in assay [1], 1270 nM in assay [2], 960 nM in assay [3] and 370 nM in assay [4].
For `C=C1C(=O)[C@@]23C(=O)O[C@H]4CCC(C)(C)[C@H]5[C@H](O)OC[C@@]45[C@@H]2CC[C@@H]1[C@H]3OC(=O)c1cc(F)c(F)c(F)c1F` the same measures were 1890 nM, 890 nM, 1240 nM and 1040 nM.
The matching figures for `C=C1C(=O)[C@@]23C(=O)O[C@H]4CCC(C)(C)[C@H]5[C@H](O)OC[C@@]45[C@@H]2CC[C@@H]1[C@H]3OC(=O)c1ccc(OC)cc1`: 2710 nM, 1790 nM, 3330 nM and 690 nM.
For `C=C1C(=O)[C@@]23C(=O)O[C@H]4CCC(C)(C)[C@H]5[C@H](O)OC[C@@]45[C@@H]2CC[C@@H]1[C@H]3OC(=O)c1ccc([N+](=O)[O-])cc1` the same measures were 580 nM, 1010 nM, 640 nM and 260 nM.
